Data on 30 compounds can be found in publication PMC3517065 (ChemMedChem, 2012).

System in the first series: not listed separately
Briefly: MTT-based cell viability assay. Conditions: human, HeLa cells. The essentials:
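HeLa cells harvested in log phase, seeded at 1×10^3 per well in DMEM with 10% FBS, kept at 37 °C with 5% CO2. Test compound added 24 h after seeding from 10× stocks in DMEM; controls were DMEM alone and medium with DMSO (final 1%). At 72 h, MTT (2 mg mL−1 in PBS) added for 4 h; formazan dissolved in DMSO, A550 read. Value is the concentration reducing absorbance to 50% of control.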
`COc1ccccc1NC(=O)c1ccccc1Oc1ccc([N+](=O)[O-])cc1` [18a, N-(2-Methoxyphenyl)-2-(4-nitrophenoxy)benzamide] showed a cytotoxic concentration (CC50) at 72 h of 15 µM.
The same measure, in the same setting: with `COc1ccccc1C(=O)Nc1ccccc1OCc1ccc([N+](=O)[O-])cc1` [40k, N-(2-(4-Nitrobenzyloxy)phenyl)-2-methoxybenzamide] the figure was over 100 µM; with `COc1ccccc1NC(=O)c1ccccc1OCc1ccc([N+](=O)[O-])cc1` [40j, N-(2-Methoxyphenyl)-2-((4-nitrobenzyl)oxy)benzamide], over 100 µM; with `O=C(Nc1ccccc1CO)c1ccccc1Sc1ccc([N+](=O)[O-])cc1` [15e, N-(2-(Hydroxymethyl)phenyl)-2-((4-nitrophenyl)thio)benzamide], over 100 µM.
In the case of `COc1ccc(Oc2ccccc2NC(=O)c2ccccc2OC)cc1` [31k, 2-Methoxy-N-(2-(4-methoxyphenoxy)phenyl)benzamide], the cytotoxic concentration (CC50) at 72 h was over 100 µM.
The same measure, in the same setting: the value for `O=C(Cc1ccccc1F)Nc1ccccc1Sc1ccc([N+](=O)[O-])cc1` [5g, 2-(2-Fluorophenyl)-N-(2-((4-nitrophenyl)thio)phenyl)acetamide] was over 100 µM; that for `COc1ccccc1NS(=O)(=O)c1ccccc1Sc1ccc([N+](=O)[O-])cc1` [5d, N-(2-Methoxyphenyl)-2-((4-nitrophenyl)thio)benzenesulfonamide] was over 100 µM; that for `CC(C)(C)OC(=O)N1CCN(C(=O)c2ccccc2Sc2ccc([N+](=O)[O-])cc2)CC1` [15h, tert-Butyl 4-(2-((4-nitrophenyl)thio)benzoyl)piperazine-1-carboxylate] was 70 µM.
On the same count and under the same terms, with `COc1ccccc1NS(=O)(=O)c1ccccc1Sc1ccc(N)cc1` [6d, 2-((4-Aminophenyl)thio)-N-(2-methoxyphenyl)benzenesulfonamide] the figure was over 100 µM.
Still for that read-out and setting: with `COc1ccccc1C(=O)Nc1ccccc1Sc1ccc([N+](=O)[O-])cc1` [5c, N-(2-(4-Nitrophenylthio)phenyl)-2-methoxybenzamide] the figure was over 100 µM; with `O=C(Nc1cccc(CO)c1)c1ccccc1Sc1ccc([N+](=O)[O-])cc1` [15f, N-(3-(Hydroxymethyl)phenyl)-2-((4-nitrophenyl)thio)benzamide], over 100 µM.
On to `COC(=O)c1ccc(COc2ccccc2NC(=O)c2ccccc2OC)cc1` [45k, Methyl 4-((2-(2-methoxybenzamido)phenoxy)methyl)benzoate], for which the CC50 at 72 h is over 100 µM.
Still for that read-out and setting: with `COc1ccccc1C(=O)Nc1ccccc1Oc1ccc([N+](=O)[O-])cc1` [29k, 2-Methoxy-N-(2-(4-nitrophenoxy)phenyl)benzamide] the figure was over 100 µM.
Still for that read-out and setting: with `COc1ccccc1S(=O)(=O)Nc1ccccc1Sc1ccc([N+](=O)[O-])cc1` [5e, 2-Methoxy-N-(2-(4-nitrophenylthio)phenyl)benzenesulfonamide] the figure was over 100 µM; with `COc1ccccc1C(=O)Nc1ccccc1Sc1ccc(N)cc1` [6c, N-(2-(4-Aminophenylthio)phenyl)-2-methoxybenzamide], 60 µM; with `COc1ccccc1C(=O)Nc1ccccc1Oc1ccc(N(C)C)cc1` [30k, N-(2-(4-(Dimethylamino)phenoxy)phenyl)-2-methoxybenzamide], over 100 µM.
On the same count and under the same terms, the value for `COc1ccccc1S(=O)(=O)Nc1ccccc1Sc1ccc(N)cc1` [6e, N-(2-(4-aminophenylthio)phenyl)-2-methoxybenzenesulfonamide] was 65 µM; that for `COc1ccccc1C(=O)Nc1ccccc1Oc1ccc(OC(C)=O)cc1` [32k, 4-(2-(2-Methoxybenzamido)phenoxy)phenyl acetate] was over 100 µM.
As to `O=C(Nc1ccccc1CO)c1ccccc1Oc1ccc([N+](=O)[O-])cc1` [18e, N-(2-(hydroxymethyl)phenyl)-2-(4-nitrophenoxy)benzamide], the CC50 at 72 h stood at 25 µM.
Compound `COc1ccccc1NC(=O)c1ccccc1Oc1ccc2c(c1)OCO2` [23h, 2-(Benzo[d][1,3]dioxol-5-yloxy)-N-(2-methoxyphenyl)benzamide] had a CC50 at 72 h of over 100 µM.
On the same count and under the same terms, with `COc1ccccc1NC(=O)c1ccccc1Sc1ccc([N+](=O)[O-])cc1Cl` [16a, 2-(2-Chloro-4-nitrophenylthio)-N-(2-methoxyphenyl)benzamide] the figure was 50 µM; with `COc1ccccc1NC(=O)c1ccccc1Oc1ccc(N)cc1` [19a, 2-(4-Aminophenoxy)-N-(2-methoxyphenyl)benzamide], over 100 µM; with `COc1ccccc1CC(=O)Nc1ccccc1Sc1ccc([N+](=O)[O-])cc1` [5f, 2-(2-Methoxyphenyl)-N-(2-((4-nitrophenyl)thio)phenyl)acetamide], over 100 µM.
On the same count and under the same terms, with `COc1ccccc1NC(=O)c1ccccc1Sc1ccccc1` [4a, N-(2-Methoxyphenyl)-2-(phenylthio)benzamide] the figure was over 100 µM.
The same measure, in the same setting: with `COc1ccccc1NC(=O)c1ccccc1Sc1ccc(N)cc1` [6a, 2-((4-Aminophenyl)thio)-N-(2-methoxyphenyl)benzamide] the figure was over 100 µM; with `COc1ccccc1NC(=O)c1ccccc1OCc1cccc([N+](=O)[O-])c1` [41j, N-(2-Methoxyphenyl)-2-((3-nitrobenzyl)oxy)benzamide], over 100 µM; with `COc1ccccc1NC(=O)c1ccccc1Sc1ccc([N+](=O)[O-])cc1` [5a (RN18), N-(2-Methoxyphenyl)-2-((4-nitrophenyl)thio)benzamide], over 100 µM.
With `COC(=O)c1ccc(Oc2ccccc2NC(=O)c2ccccc2OC)cc1` [33k, Methyl 4-(2-(2-methoxybenzamido)phenoxy)benzoate], the half-maximal cytotoxic concentration (CC50) at 72 h is over 100 µM.
For `COc1ccc(COc2ccccc2C(=O)Nc2ccccc2OC)cc1` [43j, 2-(4-methoxybenzyloxy)-N-(2-methoxyphenyl)benzamide], the 50% cytotoxic concentration (CC50) at 72 h is over 100 µM.
`O=C(Nc1ccc2c(c1)OCO2)c1ccccc1Sc1ccc([N+](=O)[O-])cc1Cl` [16d, N-(Benzo[d][1,3]dioxol-5-yl)-2-((2-chloro-4-nitrophenyl)thio)benzamide] had a CC50 at 72 h of over 100 µM.

A further series has as its system HIV-1 in permissive cells (MT-4).
Assay: not given
Conditions: which do not express A3G; cited from earlier work.
As to `COc1ccccc1NC(=O)c1ccccc1Sc1ccc([N+](=O)[O-])cc1` [5a (RN18), N-(2-Methoxyphenyl)-2-((4-nitrophenyl)thio)benzamide], the “inhibition of HIV-1 replication in permissive cells” value is on record as “not in permissive cells”.

Usually CC50 stands for the concentration that lowers cell viability or growth by half. The low end stands for greater toxicity to the cells, the high end for lower toxicity to the cells.
